An excerpt weighted towards active compounds, which were near 2.6% of everything screened.
Platelet DG rel: platelet dense granule release activity; inhibition, %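 (compounds screened at 7.5 µM in platelet-rich plasma)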; human platelet-rich plasma, SFLLRN dense granule ATP release, luminescence; actives 0.22% (n = 300,000);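 active = mean replicate score, as percent of positive control, at or above 50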
SENP1 FRET inh: inhibitors of human SENP1 SUMO protease catalytic domain. Q9P0U3. actives 0.21% (n = 360,000). recombinant SENP1 catalytic domain, CyPet-SUMO1-YPet FRET cleavage. inhibition, % at 10 µM;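 active = inhibition at least 30% at 10 µM, raw YFP signal under a set limit, fluorescence ratio 0.5 to 1.5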;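 note: 0% = enzyme with DMSO and 100% = no enzyme wells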
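Assay system – human recombinant His6-tagged SENP1 catalytic domain enzyme · Input – SENP1 enzyme, 20 pM final · Buffer or medium – Tris pH 8 buffer plus EDTA, NaCl, BME, BSA, NP40, catalase · Schedule – 50 min reaction at room temperature · Technique – FRET read of cyan and yellow fluorescence · Control set – no-enzyme wells low, DMSO-plus-enzyme wells high control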
SENP8 block-1: blocks human SENP8 cleavage of Nedd8 substrate; Q96LD8; recombinant SENP8, Nedd8 substrate fluorescence; inhibition, % at 20 µM; actives 0.64% (n = 360,000); in the data active = inhibition mostly above about 40%, no sharp cut-off; inactive = mostly below about 27%
SENP8 block-2: SENP8 protease inhibition. Q96LD8. purified SENP8, Z-RLRGG-aminoluciferin cleavage, luminescence. inhibition, % at 10 µM. actives 1.2% (n = 330,000); in the data active = inhibition above about 50%
SENP7 inh: blocks the human protease SENP7; recombinant SENP7, Z-RLRGG-aminoluciferin luminescence, 40 min; inhibition, % at 5 µM; actives 1.5% (n = 330,000); AID 434973;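 active = inhibition above about 50% at the single test dose, limit read from the data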;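 note: plate controls were DMSO with enzyme for no effect and no enzyme buffer wells for full effect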
SENP6 inh: inhibitors of human SENP6 protease; Recombinant SENP6 catalytic domain, aminoluciferin luminescence; inhibition, % at 10 µM; actives 1.8% (n = 330,000); AID 2599;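 active = inhibition above about 50% at the single tested dose, limit read from the data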;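 note: plate controls were DMSO wells with enzyme for no effect and DMSO wells lacking enzyme for full effect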
Target sequence (Q9GZR1 628-1112 limits assumed): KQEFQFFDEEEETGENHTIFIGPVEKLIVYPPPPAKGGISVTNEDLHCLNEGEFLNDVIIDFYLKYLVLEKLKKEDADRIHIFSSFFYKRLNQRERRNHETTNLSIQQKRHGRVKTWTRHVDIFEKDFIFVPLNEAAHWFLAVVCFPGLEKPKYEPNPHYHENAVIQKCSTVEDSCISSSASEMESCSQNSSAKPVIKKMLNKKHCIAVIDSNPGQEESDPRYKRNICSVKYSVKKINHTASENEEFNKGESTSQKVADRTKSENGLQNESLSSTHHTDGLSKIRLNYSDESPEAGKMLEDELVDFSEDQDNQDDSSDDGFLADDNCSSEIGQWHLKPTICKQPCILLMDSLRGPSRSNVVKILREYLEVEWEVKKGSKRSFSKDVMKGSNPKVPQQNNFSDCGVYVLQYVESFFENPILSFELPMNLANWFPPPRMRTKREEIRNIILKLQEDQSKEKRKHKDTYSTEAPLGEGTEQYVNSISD
SENP8 inh conf: SENP8 (human) inhibition, single concentration confirmation; shares compounds with SENP8 block-1; actives 15% (n = 1,400); inhibition, % at 25 µM; purified SENP8, Nedd8-AMC/pro-Nedd8 cleavage fluorescence, 30 min; in the data active = inhibition mostly above about 39%, no sharp cut-off; inactive = mostly below about 34%
An asterisk follows results filed as active; . = no result shown.

SMILES | Platelet DG rel | SENP1 FRET inh | SENP8 block-1 | SENP8 block-2 | SENP7 inh | SENP6 inh | SENP8 inh conf
COc1ccc(N=C2S/C(=C\c3ccc(C)s3)C(=O)N2CC(C)C)cc1 | -1 | 3 | 44* | -6 | -1 | 3 | 16
O=C(Nc1ccc(O)cc1)C1CC=CCC1 (centres undefined) | 0 | -2 | 41* | -2 | 2 | 5 | 49*
Cc1cc(SCC(=O)Nc2ccc3[nH]c(=O)[nH]c3c2)nc2ccccc12 | . | 1 | -2 | -16 | -8 | -29 | .
COc1cc(OC)c([N+](=O)[O-])cc1/C=N/NC(=O)c1ccncc1 | 11 | 1 | 43* | 3 | 1 | -4 | 97*
CC(=O)N1N=C(c2cccc([N+](=O)[O-])c2)OC1c1ccc(Br)cc1 (centres undefined) | -6 | 0 | 17 | -8 | 3 | -13 | .
NC(=S)NN=C1Cc2cccc3cccc1c23 | . | -3 | -17 | . | . | . | .
[O-]/C(=C(\C(=S)NCc1ccco1)[n+]1ccccc1)c1ccccc1Br | 7 | 1 | 42* | 2 | 10 | 7 | 33
O=C1Nc2ccccc2C1=O | -2 | 1 | 44* | -4 | 4 | -16 | 14
O=C(O)Cc1ccc(NS(=O)(=O)c2ccc3ccccc3c2)cc1 | 3 | 1 | 14 | 6 | 5 | 6 | .
CC1CCCCN1C(=S)NC(=O)c1cc(Br)ccc1Cl (centres undefined) | . | 0 | 2 | 1 | 2 | -4 | .
CC1=NN(c2ccccc2)C(=O)/C1=C\c1ccc(Br)s1 | 1 | 1 | 17 | 2 | 44 | 20 | .
Cn1cnc2nc[nH]c2c1=O | . | 4 | 58* | . | . | . | 12
O=[N+]([O-])c1cccnc1Oc1ccccc1F | 4 | 1 | 5 | 2 | 2 | -3 | .
COC(=O)CCCC1=CC2=C(c3ccccc3)C(=O)C(C)(OC(=O)C3CCCC3)C(=O)C2=CN1C1CCCCC1 (centres undefined) | 5 | -16 | 44* | -14 | -12 | 1 | 49*
CCC(=O)N1CCN(c2ccc(NC(=O)c3ccc([N+](=O)[O-])o3)cc2)CC1 | 5 | -1 | 43* | . | . | . | 26
COc1ccc(C(=O)O/N=C(/c2cccs2)C(C)(C)C)cc1 | 7 | 5 | 20 | 3 | 1 | -55 | .
CCOc1cc(/C=C2/C(=N)N3N=C(CC)SC3=NC2=O)ccc1OC(=O)c1ccco1 | 15 | -70 | -3 | 3 | -14 | -5 | .
CCOC(=O)N1CCN(C(=O)Nc2ccc3oc(C)nc3c2)CC1 | -11 | -2 | 37 | -3 | 0 | 17 | .
O=C(COC(=O)CNC(=O)c1ccc(Cl)cc1Cl)NC1CCCCC1 | -1 | 0 | 5 | -3 | -3 | -6 | .
COC(=O)CCCC1=CC2=CC(=O)C(C)(OC(=O)c3cccs3)C(=O)C2=CN1CCc1ccccn1 (centres undefined) | -2 | -29 | 40* | -5 | -8 | 8 | 60*
CCOc1ccc(S(=O)(=O)Nc2cccc(C(=O)NCCCn3ccnc3)c2)cc1 | . | 2 | 6 | -13 | -4 | -2 | .
COCCN(C(=O)c1csnn1)C(C(=O)NC1CCCCC1)c1ccccc1F (centres undefined) | -7 | 0 | 2 | -9 | 0 | 2 | .
CCc1nc2c(OCc3cccc(Cl)c3)cccn2c1N(C)C(=O)C1CC1 | . | -3 | 3 | . | . | . | .
CCOC(=O)C1CCN(S(=O)(=O)c2ccc(-c3cc(C(F)(F)F)n(C)n3)s2)CC1 | 3 | 2 | 52* | -2 | -1 | -9 | 35
CCOC(=O)c1nc(NNC(=O)c2ccc([N+](=O)[O-])cc2)sc1C | 4 | 0 | 41* | -2 | 5 | 20 | 2
SMILES | Platelet DG rel | SENP1 FRET inh | SENP8 block-1 | SENP8 block-2 | SENP7 inh | SENP6 inh | SENP8 inh conf
CC(NC(=O)CCn1ccc2cc(S(=O)(=O)N3CCCC3)ccc21)c1ccccc1 (centres undefined) | 3 | 3 | 1 | -1 | 1 | 1 | .
C/C(=N/O)c1ccccn1 | -1 | 1 | 51* | -3 | 2 | -8 | 5
COc1ccc(N2C(=O)C(Cl)=C(N3CCN(Cc4ccccc4)CC3)C2=O)cc1 | -1 | 2 | 17 | . | . | . | .
CCOC(=O)C1C2C=CC3(CN(Cc4cccs4)C(=O)C13)O2 (centres undefined) | 0 | 2 | 45* | 2 | -5 | -1 | 6
CC(=O)Nc1cc2c(cc1Br)OCCO2 | -12 | 0 | 47* | -7 | -7 | -7 | -6
CC(Nc1ccc(Br)cc1)C(=O)N/N=C/c1ccccc1OCc1ccccc1 (centres undefined) | 2 | 5 | 46* | -13 | -7 | -3 | 22
CCOc1ccccc1NC1=C(Cl)C(=O)N(Cc2ccccc2)C1=O | 6 | 2 | 41* | -4 | -9 | -12 | 17
CN1CCN(C(=O)c2ccccc2NC(=O)c2ccccc2)CC1 | 4 | 1 | 7 | -6 | 0 | 5 | .
Cc1ccc(-c2csc(NC(=O)c3cccc([N+](=O)[O-])c3)n2)cc1 | 0 | 3 | 48* | 0 | -9 | -2 | 19
O=[N+]([O-])c1c(NCCCO)cc(SCc2ccco2)c2nonc12 | 15 | -10 | 42* | 11 | 14 | 45 | 29
O=C(Nc1ccc(N2CCOCC2)cc1)C1CCN(S(=O)(=O)Cc2ccccc2)CC1 | . | 1 | 40* | 3 | 2 | -11 | 7
COc1ccc(N(CCC#N)C(=O)/C(C#N)=C\c2cccs2)cc1 | -2 | 4 | 34* | -11 | -2 | -19 | 10
O=S1OCCN1c1ccccc1 (centres undefined) | -15 | -2 | 14 | -4 | -7 | -14 | .
COc1cc(C(=O)N2CCN(C(=O)c3cc(-c4ccc(Br)cc4)n[nH]3)CC2)cc(OC)c1OC | -1 | 2 | 22 | -4 | 20 | -15 | .
Cc1ccc(NC(=O)CSCc2c(C)noc2C)cc1C | 2 | 0 | 40* | -7 | -11 | -17 | 25
O=C(O)c1cccc(NC(=O)C2CCCO2)c1 (centres undefined) | 3 | 2 | 8 | 0 | 14 | 6 | .
CCS(=O)(=O)c1ncc(Cl)c(C(=O)Nc2ccc(S(=O)(=O)N3CCC(C)CC3)cc2)n1 | 7 | 0 | 6 | 5 | 0 | 11 | .
COc1ccccc1NC(=O)N1CCC(NC(=O)C2CCCCC2)CC1 | 3 | 1 | 1 | 0 | 1 | 9 | .

Screening results as filed in PubChem BioAssay.
